Compound activity as filed in PubChem.
rRNA inh HTS – reduced GFP signal of wild-type E. coli, primary screen, bacterial rRNA inhibitor project, GFP/RFP fluorescence, OD600, single point; actives 1.6% (n = 350,000); E. coli WT GFP vs humanized-ribosome RFP mutants, 24 h; stronger effect = lower value; DMSO median 0, no signal -100; GFP signal change (wild-type ribosome), % (test concentration not listed);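 active = significant combined selectivity score with lowered wild-type GFP, culture density cut under 30%, mutant RFP and density less affected; inactive = any of these conditions unmet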
S100A4 MyoIIA – inhibitors of S100A4-myosin IIA peptide binding, primary screen, biochemical, fluorescence polarization, TAMRA-MyoIIA peptide; Protein S100-A4 (Homo sapiens), P26447; inhibition, % at 10.7 µM; actives 0.14% (n = 360,000); AID 652163, 2013;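 active = mean inhibition of at least 70% across replicates, with every replicate also reaching that level; inconclusive = mean inhibition reaches 70% but some replicates fall short; inactive = mean inhibition below 70%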
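Material: human S100A4 monomer with TAMRA-labelled myosin IIA peptide; buffer or medium: HEPES pH 7.2 with CaCl2, KCl, NaCl, DTT, Triton; compound dosing: one concentration per compound; schedule: 5 min incubation before reading; benchmarks: neutral control DMSO, positive control TFP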
ARNT TACC3 PPI – disruptors of ARNT/TACC3 protein interaction, primary screen, biochemical, AlphaScreen, single concentration; Transforming acidic coiled-coil-containing protein 3 (Homo sapiens), Q9Y6A5; AlphaScreen His-ARNT PAS-B/GST-TACC3 binding, luminescence; TACC3 fragment carries E629A point mutation; inhibition, % at 9.99 µM; actives 0.66% (n = 390,000); AID 623870, 2012;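 active = mean inhibition of replicates at least 50% and at least half of replicates each reaching 50%; inconclusive = half or more replicates reach 50% but mean below 50%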;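 also: 0% = complete ARNT plus TACC3 wells and 100% = ARNT alone without TACC3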
PGC1a acetyl inh – inhibitors of PGC1a acetylation signal, primary screen, cell-based, U2OS, AlphaScreen, inhibitor mode; actives 0.17% (n = 350,000); AlphaScreen anti-acetyl-lysine; with virally co-expressed GCN5 acetyltransferase; inhibition, % at 15.6 µM;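 active = every replicate shows inhibition of at least 40%; inconclusive = mean inhibition at least 40% but some replicate below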;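 also: 0% = neutral control wells and 100% = positive control wells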
CASP6 VEID inh – human caspase-6 inhibitors, primary screen, biochemical, VEID-R110 fluorescence, single point, set 2. P55212. purified caspase-6, Z-VEID-R110 cleavage fluorescence. inhibition, % at 12.5 µM. actives 0.53% (n = 350,000). AID 686996, 2013;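 active = mean inhibition across replicates at least about 35%, with every replicate also reaching that limit, limit read from the data; inconclusive = only one of the two criteria met; inactive = neither criterion met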;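 also: 0% = median of neutral control wells and 100% = no fluorescence left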
ERAP1 inh – human ERAP1 aminopeptidase inhibitors, primary screen, biochemical, single point, plate reader | recombinant ERAP1, Leu-AMC fluorescence, 60 min | inhibition, % at 10.7 µM | actives 0.15% (n = 340,000);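 active = mean replicate inhibition of at least 30%, or all replicates individually reaching that 30% level; inactive = mean below 30% and not every replicate reaching it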;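 also: 0% = neutral control wells and 100% = L-leucinethiol positive control wells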
Target sequence (Q9NZ08 whole entry, looked up): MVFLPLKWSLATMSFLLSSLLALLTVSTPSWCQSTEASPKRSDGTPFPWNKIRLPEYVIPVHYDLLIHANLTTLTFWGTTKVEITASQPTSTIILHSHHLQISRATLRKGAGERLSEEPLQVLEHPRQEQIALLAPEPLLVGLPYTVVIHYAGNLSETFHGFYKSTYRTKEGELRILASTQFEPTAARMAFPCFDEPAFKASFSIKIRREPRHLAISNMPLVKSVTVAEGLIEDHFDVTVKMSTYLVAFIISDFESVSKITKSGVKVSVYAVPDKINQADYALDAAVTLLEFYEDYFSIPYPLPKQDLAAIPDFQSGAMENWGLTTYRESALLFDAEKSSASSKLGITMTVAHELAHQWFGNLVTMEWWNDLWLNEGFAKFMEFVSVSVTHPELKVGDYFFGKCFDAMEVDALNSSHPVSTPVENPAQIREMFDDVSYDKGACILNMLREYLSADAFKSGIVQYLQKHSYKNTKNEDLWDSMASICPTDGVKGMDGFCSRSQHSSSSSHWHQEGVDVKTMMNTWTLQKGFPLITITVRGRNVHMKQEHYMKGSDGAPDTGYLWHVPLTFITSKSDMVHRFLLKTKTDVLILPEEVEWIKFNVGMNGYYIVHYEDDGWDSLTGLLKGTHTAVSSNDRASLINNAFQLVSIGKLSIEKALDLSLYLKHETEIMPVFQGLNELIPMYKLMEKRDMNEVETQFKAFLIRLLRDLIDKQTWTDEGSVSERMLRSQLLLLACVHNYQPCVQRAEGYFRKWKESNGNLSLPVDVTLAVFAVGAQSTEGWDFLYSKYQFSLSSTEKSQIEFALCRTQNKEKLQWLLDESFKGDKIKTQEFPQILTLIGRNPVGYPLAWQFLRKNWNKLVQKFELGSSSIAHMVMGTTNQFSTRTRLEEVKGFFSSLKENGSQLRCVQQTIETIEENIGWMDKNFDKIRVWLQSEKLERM
Numbers without * were called inactive; ? = inconclusive; . = no result given; ! = not active in a repeat. Rows were chosen to be rich in hits. Some 2.4% of all compounds tested hit in one or more screens of this group.

SMILES	rRNA inh HTS	S100A4 MyoIIA	ARNT TACC3 PPI	PGC1a acetyl inh	CASP6 VEID inh	ERAP1 inh
COC(=O)[C@@H]1[C@@H](CO)[C@@H]2Cn3c(ccc(-c4ccccc4F)c3=O)[C@H]1N2Cc1ccncc1	0	64	29	2	-1	1
CCN1[C@@H]2c3ccc(-c4cccc(C(=O)N(C)C)c4)c(=O)n3C[C@H]1[C@H](CO)[C@H]2C(=O)OC	0	63	-1	.	-2	-1
CCCCCCC(=O)N/N=C/c1c(O)n(CCCC)c(=S)[nH]c1=O	-8	3	11	-7	-10	.
Cc1ccccc1-n1c(O)c(/C=N/NC(=O)c2ccccc2O)c(=O)[nH]c1=S	-11	-20	57*	-9	4	.
COc1ccc(CCn2c(O)c(/C=N/NC(=O)c3ccncc3)c(=O)[nH]c2=O)cc1OC	2	-2	76*	.	1	7
C=C1C(=O)O[C@H]2C[C@@H](C)[C@@H]3C=CC(=O)[C@@]3(C)C[C@H]12	-6	1	.	.	74*	0
COC(=O)c1c(N)n(Cc2ccc(OC)cc2)c2nc3ccccc3nc12	.	.	15*	-12	.	.
Cn1c(O)c(/C=N/NC(=O)c2ccncc2)c(=O)n(C)c1=S	8	-44	59*	22	0	.
COc1ccc(Cc2nccc3cc(OC)c(OC)cc23)cc1OC	0	1	5	.	54*	-3
O=c1oc2ccccc2c(O)c1C(c1ccc([N+](=O)[O-])cc1)c1c(O)c2ccccc2oc1=O	-21	-8	.	-6	24	-1
O=C([C@H]1N[C@H]2c3cccc(=O)n3C[C@H]2[C@@H]1CO)N1CCCCC1	2	.	.	.	.	.
CC1=CC2OC3CC4OC(=O)C=CC=CC(C(C)O)OCC(O)C5(C)OC5C(=O)OCC2(CC1O)C4(C)C31CO1 (configuration not stated)	8	3	-1	87*	0	0
C[N+]1(C)CCc2cc3c(cc2[C@H]1[C@@H]1OC(=O)c2c1ccc1c2OCO1)OCO3	0	29	9	-19	5	53*!
Cc1cccc(S(=O)(=O)N2[C@@H]3c4ccc(-c5ccc(F)cc5)c(=O)n4C[C@H]2[C@H](CO)[C@H]3C(=O)O)c1	0	.	.	.	.	.
CC1=CC2OC3CC4OC(=O)C=CC=CC(=O)OCCC(C)C(O)C(=O)OCC2(CC1)C4(C)C31CO1 (configuration not stated)	.	-6	1	77*	2	-2
O=C(Cc1ccccc1)N1CCCCN2[C@@H](CO)[C@H](c3ccc(C#CC4(O)CCCC4)cc3)[C@@H]2C1	-2	7	-3	0	0	5
COc1cc(/C=C2\C[C@H]3[C@@H]4CC=C5C[C@@H](N6CCCC6)CC[C@]5(C)[C@H]4CC[C@]3(C)[C@H]2O)cc(OC)c1OC	-21*	2	5	.	-2	2
O=C(Cc1ccccc1)N1CCCCN2[C@@H](CO)[C@@H](c3ccc(-c4ccccc4)cc3)[C@@H]2C1	-58	-28	10	6	0	-1
C[C@]12C=CC(=O)C=C1CC[C@@H]1[C@@H]2CC[C@]2(C)C(=O)CC[C@@H]12	-23*	1	9	0	2	4
CC(O)C1C=CC=CC(=O)OC2CC3OC4C5OC5(C)C(O)CC4(COC(=O)C(O)C(C)CCO1)C2(C)C31CO1 (configuration not stated)	11	-4	2	87*	2	-1
COc1cc([C@H]2OC[C@H]3[C@@H]2CO[C@@H]3c2cc(OC)c(O[C@@H]3O[C@H](CO)[C@@H](O)[C@H](O)[C@H]3O)c(OC)c2)cc(OC)c1O[C@H]1O[C@@H](CO)[C@H](O)[C@@H](O)[C@@H]1O	2	4	-9	.	6	.
O=C1NC(=O)N(Cc2ccco2)C(=O)/C1=C/C=C/c1ccco1	2	-3	-12	.	88*	2
C[C@]12CC[C@H](O)C[C@H]1CC[C@@H]1[C@@H]2CC[C@]2(C)[C@@H](C3=CC(=O)OC3)CC[C@]12O	.	2	-6	21	.	-3
C[N+]1(C)[C@@H]2CC[C@H]1CC(OC(=O)[C@@H](CO)c1ccccc1)C2 (some centres not stated)	11	-2	29	-16	3	28
CC(C)NC(=O)N1C[C@@H]2C(c3ccccc3)[C@H](C1)N2CC1CC1 (some centres not stated)	0	.	.	.	.	.
SMILES	rRNA inh HTS	S100A4 MyoIIA	ARNT TACC3 PPI	PGC1a acetyl inh	CASP6 VEID inh	ERAP1 inh
C=C(CC1CC(O)[C@]2(C)OC3CC4OC5C[C@]6(C)O[C@]7(C)CCC8OC9C[C@]%10(C)OC%11C(C)=CC(=O)OC%11CC%10OC9C[C@@H](C)C8OC7CC6O[C@]5(C)C/C=C\C4OC3CC2O1)C(=O)O (some centres not stated)	10	-8	-12	4	-2	51*
COC(=O)[C@H]1[C@H](CO)[C@H]2Cn3c(ccc(C4=CCCC4)c3=O)[C@@H]1N2C(=O)C1CCCCC1	0	.	.	.	.	.
COC(=O)[C@@H]1[C@@H](CO)[C@@H]2Cn3c(ccc(-c4ccccc4F)c3=O)[C@H]1N2C(=O)C1CCC1	2	13	-2	.	0	-2
Cc1c(N=Nc2c(O)n(-c3ccc(Br)cc3)c(=O)[nH]c2=O)c(=O)n(-c2ccccc2)n1C	-35*	1	61*	-8	3	3
O=C1NC(=O)C(Nc2ccc(Cl)c(Cl)c2)C(=O)N1	-2	-1	25*	.	3	1
CCOc1ccccc1OCC(=O)Nc1ccc(Cl)cc1C(=O)c1ccccc1	10	-2	.	-3	1	0
N#Cc1cccc(-c2ccc([C@H]3[C@H]4CN(C(=O)Cc5ccccc5)CCCCN4[C@H]3CO)cc2)c1	3	-21	5	0	3	-2
COP(=O)(OC)C(Nc1ccccc1)c1ccccc1 (configuration not stated)	12	-3	6	.	3	-1
COc1ccc(-n2nnnc2C(CCSC)N2CCC3(CC2)C(=O)NCN3c2ccccc2)cc1 (configuration not stated)	-21*	0	.	-16	1	.
O=C(Cc1ccccc1)N1CC2(C1)[C@@H](c1ccccc1)[C@H](CO)N2Cc1cccc(F)c1	-5	.	.	.	.	.
COc1ccc2c(c1OC)CN1CCc3cc4c(cc3[C@H]1C2)OCO4	.	.	4	.	.	.
Cc1c(N=Cc2c(O)n(C)c(=O)[nH]c2=O)c(=O)n(-c2ccccc2)n1C	12	1	.	6	2	2
CC1CCOC(=O)C=CC=CC(=O)OC2CC3OC4C5OC5(C)C(O)CC4(COC(=O)C1O)C2(C)C31CO1 (configuration not stated)	.	0	-6	77*	-2	-2
